Among the data in ChEMBL document CHEMBL1138239, “Probing molecular interactions within class II MHC Aq/glycopeptide/T-cell receptor complexes associated with collagen-induced arthritis” (2007) are Activity values, retold here.

*1 amine or outer side, *2 acyl side, *3 side chain or, on linkers, in order; H or OH if unused. Where a SMILES comes first, the peptide text is derived from it. [ ]: non-standard residue; d: D form. X4 = NC[C@@H](CC[C@H](N[*:1])C(=O)[*:2])O[C@@H]1O[C@H](CO)[C@H](O)[C@H](O)[C@H]1O; X2 = C[C@H](N[*:1])C(=O)CCC(=O)[*:2]; X5 = C[C@@H](/C=C/CC(=O)[*:2])N[*:1]

Common to all, as to assay type: functional, Mus musculus
Assay [1] can be described thus: Induction of immune response of T-cell HCQ.6 hybridoma in presence of antigen-presenting spleen cells expressing Aq assessed as drug concentration required to induce IL2 secretion after 24 hrs by ELISA. The essentials: (§1)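 5 × 10⁴ hybridoma cells co-cultured with 5 × 10⁵ syngeneic spleen cells and glycopeptide at 0, 0.00128, 0.0064, 0.032, 0.16, 0.8, 4, 20 µM for 24 h. Supernatant frozen, then IL-2 measured by sandwich ELISA (rat anti-mouse IL-2 capture and biotin detection, DELFIA read-out) against a recombinant mouse IL-2 standard. Score is the lowest concentration giving IL-2 at 6% of the maximal response to the native CII259-273 glycopeptide reference.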
(In an ELISA, binding on a coated surface is turned into a signal by an enzyme label.)

The nature of assay [2]: Induction of immune response of T-cell HCQ.3 hybridoma in presence of antigen-presenting spleen cells expressing Aq assessed as drug concentration required to induce IL2 secretion after 24 hrs by ELISA. The essentials: as §1
Assay [3] is described as follows: Induction of immune response of T-cell HD13.9 hybridoma in presence of antigen-presenting spleen cells expressing Aq assessed as drug concentration required to induce IL2 secretion after 24 hrs by ELISA. The essentials:
as §1

The nature of assay [4]: Induction of immune response of T-cell HMIR.2 hybridoma in presence of antigen-presenting spleen cells expressing Aq assessed as drug concentration required to induce IL2 secretion after 24 hrs by ELISA. The essentials: as §1
Assay [5] is described as follows: Induction of immune response of T-cell 22a1-7E hybridoma in presence of antigen-presenting spleen cells expressing Aq assessed as drug concentration required to induce IL2 secretion after 24 hrs by ELISA. The essentials: as §1
A short description of assay [6]: Induction of immune response of T-cell HCQ.2 hybridoma in presence of antigen-presenting spleen cells expressing Aq assessed as drug concentration required to induce IL2 secretion after 24 hrs by ELISA. In a few lines:
as §1

A short description of assay [7]: Induction of immune response of T-cell HD13.10 hybridoma in presence of antigen-presenting spleen cells expressing Aq assessed as drug concentration required to induce IL2 secretion after 24 hrs by ELISA. In a few lines:
as §1

Assay [8] in a line: Induction of immune response of T-cell HNC.1 hybridoma in presence of antigen-presenting spleen cells expressing Aq assessed as drug concentration required to induce IL2 secretion after 24 hrs by ELISA. The essentials: as §1

For `CC[C@H](C)[C@H](NC(=O)CN)C(=O)N[C@@H](C)C(=O)CCC(=O)N[C@@H](Cc1ccccc1)C(=O)N[C@@H](CC[C@H](CN)O[C@@H]1O[C@H](CO)[C@H](O)[C@H](O)[C@H]1O)C(=O)NCC(=O)N[C@@H](CCC(=O)O)C(=O)N[C@@H](CCC(N)=O)C(=O)NCC(=O)N1CCC[C@H]1C(=O)N[C@@H](CCCCN)C(=O)NCC(=O)N[C@@H](CCC(=O)O)C(=O)N[C@H](C(=O)O)[C@@H](C)O` (H-GI[X2]F[X4]GEQGPKGET-OH), the Activity is 0.8 µM in assay [1]; 0.8 µM in assay [2]; 0.8 µM in assay [3]; 4 µM in assay [4]; 4 µM in assay [5]; 0.8 µM in assay [6]. In addition, the Activity worked out at 0.8 µM in assay [7] and 4 µM in assay [8].

`CC[C@H](C)[C@H](NC(=O)CN)C(=O)N[C@@H](C)/C=C/CC(=O)N[C@@H](Cc1ccccc1)C(=O)N[C@@H](CC[C@H](CN)O[C@@H]1O[C@H](CO)[C@H](O)[C@H](O)[C@H]1O)C(=O)NCC(=O)N[C@@H](CCC(=O)O)C(=O)N[C@@H](CCC(N)=O)C(=O)NCC(=O)N1CCC[C@H]1C(=O)N[C@@H](CCCCN)C(=O)NCC(=O)N[C@@H](CCC(=O)O)C(=O)N[C@H](C(=O)O)[C@@H](C)O` (H-GI[X5]F[X4]GEQGPKGET-OH): the Activity in assay [1], in assay [2] and in assay [6] was 20 µM each time.
